The values below come from paper PMC6290999 (Journal of controlled release : official journal of the …, 2017).

Series [1] deals with T1, Pin1 (Homo sapiens, UniProt Q13526). Description: Western blotting of Pin1 and its substrates in HCC cells. In kind it is cell-based. The conditions noted are these: 72 h; for Pin1 expression: 20 μM ATRA. The essentials:
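PIN1-shRNA or scrambled-shRNA HuH7 and PLC lines were made by lentiviral transduction with 1 μg/mL puromycin selection. Lysates prepared in RIPA and quantified by BCA, run on SDS-PAGE and transferred to PVDF. Blocked in 5% milk, probed with anti-Pin1 (1:3000) then HRP secondary, detected by chemiluminescence; β-actin as loading control.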
(In general: In western blotting, separated proteins are transferred to a membrane and probed.)

In series [2] the test system is HuH7 cells. Nature of the series: Cell viability assay. The conditions noted are these: 0 to 40 μM ATRA; 24 h, 48 h, 72 h. The series is classed as cell-based, human. The essentials:
(§1)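 Seeded in 96-well plates at 3000 (HuH7) or 6000 (PLC) cells/well in DMEM or MEM with 10% FBS and cultured overnight. Treated with blank PLLA particles, free drug or drug-loaded PLLA particles; untreated control. MTT (5 mg/mL stock) added for 3 h, formazan dissolved in DMSO, absorbance read at 490 nm. Viability = OD sample/OD control × 100; IC50 calculated from inhibition rates.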

Series [3] has as its system PLC cells. Description: Cell viability assay. The series is classed as cell-based, human. Particulars: 0 to 40 μM ATRA; 24 h, 48 h, 72 h. In a few lines:
as §1

Series [4] concerns normal human liver L-02 cells. Nature of the series: Cell viability assay. In kind it is cell-based. Particulars: even at 20 μM.
Series [5] concerns shV–HuH7 cells. Nature of the series: Cell viability assay. In kind it is cell-based, human. Particulars: 20 μM, 72 h.
For series [6], the system named is shPin1–HuH7 cells. Nature of the series: Cell viability assay. The series is classed as cell-based, human. Particulars: 20 μM.
The test system of series [7] is shV–PLC cells. Description: Cell viability assay. In kind it is cell-based, human. The conditions noted are these: 20 μM; 24 h, 48 h, 72 h. In a few lines: (§2)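 Stable lines made by lentiviral pLKO.1 shRNA (PIN1 or scrambled) produced in 293T with pVSVG, pREV and pMDL helpers. PLC cells were infected, selected with 1 μg/mL puromycin and checked by Western blot. Viability read by MTT: 3 h incubation, DMSO solubilisation, 490 nm, expressed as OD sample/OD control × 100.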

For series [8], the system named is shPin1–PLC cells. Nature of the series: Cell viability assay. The series is classed as cell-based, human. The conditions noted are these: 20 μM; 24 h, 48 h, 72 h. The essentials:
as §2

Series [9] has as its system HuH7 cells. Nature of the series: Focus formation assay. In kind it is cell-based, human. The conditions noted are these: 72 h treatment, then 10~14 days; vs control cells. In a few lines:
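HuH7 seeded at 500 or 2000 cells/well in 12- or 6-well plates, cultured overnight, then treated 72 h with blank PLLA particles, free drug or drug-loaded PLLA particles. Medium then replaced and cells grown 10~14 days. Fixed and stained with 0.5% methylene blue in methanol; colonies above 50 cells counted. Focus area given as % of untreated control; triplicates.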

Series [10] has as its system HuH7 cells. Description: Cell cycle and apoptosis analysis. The series is classed as cell-based, human. The conditions noted are these: 10 μM and 20 μM ATRA, 72 h. In a few lines:
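HuH7 seeded at 0.9 × 10⁴ cells/cm², cultured overnight, then given blank PLLA particles (0.25 mg/mL), free drug (10 and 20 μM) or drug-loaded PLLA particles (10 and 20 μM drug) for 72 h; untreated cells as control. Trypsinised cells fixed in 70% ethanol (4°C, 2 h), stained with propidium iodide (30 min, 37°C, dark) using a kit, then analysed by flow cytometry.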

For series [11], the target named is T1, Pin1. Nature of the series: Pin1 and substrate expression in xenograft tumors. The series is classed as in vivo, BALB/c nu/nu mice. Particulars: immunofluorescence staining, 3 weeks treatment. The essentials:
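Male nude mice carried subcutaneous hind-limb HuH7 xenografts (4 × 10⁶ cells) and were treated for three weeks. Frozen tumour sections (10 μm) fixed in acetone 10 min, permeabilised and blocked with 1% Triton X-100 plus 10% donkey serum for 40 min. Primary antibodies (PIN1, Ki67) applied 24 h at 4°C, secondary 1 h at room temperature, DAPI nuclear stain.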

The nature of series [12]: Weight of mice in xenograft experiment. In kind it is in vivo, BALB/c nu/nu mice. The conditions noted are these: 3 weeks treatment. In a few lines: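 Male BALB/c nu/nu mice bore subcutaneous hind-limb HuH7 xenografts (4 × 10⁶ cells) and were randomised at about 50 mm³. Groups received saline, free drug (ethanol diluted in corn oil), blank PLLA particles, slow-release pellet, or drug-loaded particles in saline. Dosing was i.p. at 15 mg/kg drug, twice weekly for three weeks. Body weight recorded weekly.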

For series [13] the following is noted: under physiological conditions ref 41; cited from earlier work.

The structures appear in SMILES notation.

T1 sequence (Q13526 whole entry): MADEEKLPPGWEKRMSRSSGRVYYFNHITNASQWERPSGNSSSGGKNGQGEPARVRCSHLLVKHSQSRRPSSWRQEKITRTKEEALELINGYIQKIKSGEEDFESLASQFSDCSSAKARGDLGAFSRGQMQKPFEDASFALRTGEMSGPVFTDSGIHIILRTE

Consider `CC1=C(/C=C/C(C)=C/C=C/C(C)=C/C(=O)O)C(C)(C)CCC1` [ATRA, all-trans retinoic acid], for which the “Expression of Pin1 and its substrates (β-catenin, c-JUN, NF-κB, Cyclin D1, CDK2, CDK6)” value in series [1] (HuH7 and PLC cells, 5-20 μM ATRA) is listed as “obvious dose-dependent down-regulations”. For the same compound, the Pin1 expression result in series [1] (shPin1–HuH7 and shPin1–PLC cells) was “did not affect”; in [1] (shV–HuH7 and shV–PLC cells), “significantly down-regulated”. Also, the “Inhibition on HuH7 cell viability” value in [2] was “Dose-dependent inhibition”. In addition, the “Inhibition on PLC cell viability” value in [3] is listed as “dose-dependent inhibition”. Moreover, in series [4], the “Inhibition on viability of L-02 cells” value is “no significant inhibition”. The “Decrease of cell viability” value was “approximately 36%” in [5]; “did not decrease cell viability” in series [6] (24 h and 48 h); “did not decrease cell viability” in [8]. For the same compound, the “Inhibition on cell viability” value was “very significant (p < 0.001) time-dependent inhibition” in [5] (24 h, 48 h) and “significant time-dependent inhibition” in series [7]. In addition, the “Reduction of cell viability” value in series [6] (72 h) is given as “about 15%”. Moreover, in [9], the “Number and area of foci” value is given as “significant dose-dependent reductions”. The Apoptosis result in series [10] is reported as “did not induce significant apoptosis”. For the same compound, the “Proportion of cells in G0/G1 phase” value in [10] was “significantly increased”. In addition, the “Proportion of cells in G2/M phase” value in series [10] is given as “decreased”. Also, in [11], the “Expression of Pin1 and Ki67 in tumors vs saline group” value was “did not induce obvious changes”. Further, the “Weights of mice vs saline group” value in series [12] is “did not induce significant changes”. In addition, the Aqueous solubility – broadly, the dissolved amount per volume that the medium holds – in series [13] is 0.21 µM.
